Measurements collected from several papers.
Read-out: metabolic stability
Species: human
Matrix: liver microsomes

| SMILES | concentration | pH | microsomal CLint |
| --- | --- | --- | --- |
| CCC(F)(F)c1cc(N2C(=O)NC(C)(C)C2=O)ccc1F | – | – | < 7 µL/min/mg |
| Cc1ccc(N(c2ccc(NC(=O)CN(C)c3ccccc3N3CCCC3=O)cn2)C(C)C)cc1 | – | – | 270 µL/min/mg |
| CCOc1ccc(-c2csc(CNC(=O)[C@H]3CCCN(C(=O)COC)C3)n2)cc1 | 0.5 µM | – | 24 µL/min/mg |
| CC1(C)NC(=O)N(c2ccc(F)c(CC(F)(F)F)c2)C1=O | – | – | < 7 µL/min/mg |
| O=c1c2c([nH]c3cc(Nc4ccc(OC(F)(F)F)cc4)ccc13)CCCC2 | 1 µM | pH 7.4 | 67 µL/min/mg |
| CNc1ccc(C(N)=O)cn1 | 1 µM | pH 7.4 | < 3 µL/min/mg |
| O=c1c2ccc(Oc3ccccc3OC(F)(F)F)cc2[nH]c2cc(Cl)cc(F)c12 | 1 µM | pH 7.4 | 20.3 µL/min/mg |
| COc1ccc(Cn2cc(CO[C@@H]3O[C@H]4[C@H](OC[C@H]4O)[C@H]3O)nn2)cc1 | – | – | < 14.4 µL/min/mg |
| CONC(=O)N1CCC[C@H](C(=O)NCc2nc(-c3ccccc3)cs2)C1 | 0.5 µM | – | 7.3 µL/min/mg |
| CC1(C)NC(=O)N(c2ccc(F)c(S(C)(=O)=O)c2)C1=O | – | – | < 7 µL/min/mg |
| O=C(O)Cc1ccccc1Nc1c(Cl)cccc1Cl | 2 µM | pH 7.4 | 201 µL/min/mg |
| CC1(C)NC(=O)N(c2ccc(F)c(Br)c2)C1=O | – | – | < 7 µL/min/mg |
| Cc1[nH]c(C)c(S(=O)(=O)Nc2ccc(C(F)(F)F)c(Cl)c2)c1C(=O)N(C)C | – | – | 79 µL/min/mg |
| CONC(=O)c1cccc2c1cc(C)n2-c1nc2c(c(NCc3ccccc3)n1)CCCN2 | 1 µM | pH 7.4 | 98.7 µL/min/mg |
| Cc1ccc(N(c2ccc(NC(=O)CN(C)c3ccccc3N3CCCC3=O)cc2)C(C)C)cc1 | – | – | 319 µL/min/mg |
| Cc1ccc(OCC(=O)N[C@@H](Cc2c[nH]c3ccccc23)C(=O)OC(C)C)cc1 | 20 mM | – | 14.6 µL/min/mg |
| COc1ccc(Oc2ccc3c(=O)c4c(F)cc(Cl)cc4[nH]c3c2)cc1 | 1 µM | pH 7.4 | 12.3 µL/min/mg |
| Cc1[nH]c(C)c(S(=O)(=O)Nc2ccc(C(F)(F)F)c(Cl)c2)c1C(=O)N1CCC(F)(F)C1 | – | – | 68 µL/min/mg |
| O=C(NCc1nc(-c2ccccc2)cs1)[C@H]1CCCN(C(=O)[C@H]2CCCO2)C1 | 0.5 µM | – | 35 µL/min/mg |
| CN1CCN(c2ccc(-c3ccc4nncc(Nc5ccc(OC(F)(F)F)cc5)c4c3)cc2)CC1 | – | – | 30 µL/min/mg |
| O=c1c2c([nH]c3cc(Oc4ccc(OC(F)(F)F)cc4)ccc13)CCCC2 | 1 µM | pH 7.4 | 51.8 µL/min/mg |

| SMILES | concentration | pH | microsomal CLint |
| --- | --- | --- | --- |
| COCC(=O)N1CCC[C@H](C(=O)NCc2nc(-c3ccc(C(F)(F)F)cc3)cs2)C1 | 0.5 µM | – | 37 µL/min/mg |
| O=C1NC(CF)(CF)C(=O)N1c1ccc(F)c(C(F)(F)F)c1 | – | – | < 7 µL/min/mg |
| N#Cc1ccc(-c2csc(CNC(=O)[C@H]3CCCN(C(=O)COC4CC4)C3)n2)cc1 | 0.5 µM | – | 49 µL/min/mg |
| O=c1c2c([nH]c3cccc(Oc4ccc(OC(F)(F)F)cc4)c13)CCCC2 | 1 µM | pH 7.4 | 109 µL/min/mg |
| c1ccc(Oc2ccc(Nc3c4c(nc5ccccc35)CCC4)cc2)cc1 | 0.5 µM | – | 31 µL/min/mg |
| O=C1c2ccccc2C(=O)N1CCCN1CCN(C(c2ccc(F)cc2)c2ccc(F)cc2)CC1 | 100 ng/mL | – | 39 µL/min/mg |
| O=c1c2ccc(OCc3cccc(OC(F)(F)F)c3)cc2[nH]c2cc(Cl)cc(F)c12 | 1 µM | pH 7.4 | 16.1 µL/min/mg |
| Cc1ccc(C(C)(C)c2ccc(NC(=O)CN(C)c3ccccc3N3CCCC3=O)cc2)cc1 | – | – | 263 µL/min/mg |
| CC1(C)NC(=O)N(c2cccc(C(F)(F)F)n2)C1=O | – | – | < 7 µL/min/mg |
| O=c1c2c(F)cc(Cl)cc2[nH]c2cccc(Oc3ccc(OC(F)(F)F)cc3)c12 | 1 µM | pH 7.4 | 5.86 µL/min/mg |
| CN(CC(=O)Nc1ccc(N(C)c2ccc(Cl)c(F)c2)cc1)c1ccccc1N1CCCC1=O | – | – | 218 µL/min/mg |
| CCOCC(=O)N1CCC[C@H](C(=O)NCc2nc(-c3ccc(-n4cccn4)cc3)cs2)C1 | 0.5 µM | – | 64 µL/min/mg |
| Cc1ccc(Oc2ccc(NC(=O)COc3ccccc3N3CCCC3=O)cc2)cc1 | – | – | 132 µL/min/mg |
| COCC(=O)N1CCC[C@H](C(=O)NCc2nc(-c3ccc(Cl)cc3)cs2)C1 | 0.5 µM | – | 25 µL/min/mg |
| CC1(C(F)(F)F)NC(=O)N(c2ccc(F)c(C(F)(F)F)c2)C1=O (stereo not drawn) | – | – | < 7 µL/min/mg |
| CCN(CC)CCNC(=O)c1c(C)[nH]c(/C=C2\C(=O)Nc3ccc(F)cc32)c1C | 1 µM | pH 7.4 | 25.6 µL/min/mg |
| Cc1ccc(Nc2cnnc3ccc(-c4ccc(N5CCCN(C)CC5)cc4)cc23)cn1 | – | – | 75 µL/min/mg |
| Cc1ccc(N(C)c2ccc(NC(=O)CN(C)c3cc(F)ccc3N3CCCC3=O)cc2)cc1 | – | – | 260 µL/min/mg |
| O=c1c2c([nH]c3ccc(Oc4ccc(OC(F)(F)F)cc4)cc13)CCCC2 | 1 µM | pH 7.4 | 55.3 µL/min/mg |
| CC1(C)CCC(C(=O)NCc2nc(-c3ccc(C#N)cc3)cs2)CN1C(=O)COCCF (racemic) | 0.5 µM | – | 219 µL/min/mg |
| CC(C)N(c1ccc(C#N)cc1)c1ccc(NC(=O)CN(C)c2ccccc2N2CCCC2=O)cn1 | – | – | 309 µL/min/mg |
